Experimental data from ChEMBL document CHEMBL1150162, “Antimicrobial activities of naphthazarins from Arnebia euchroma” (2002).
≈ marks a conversion by molar mass, not a printed value. Calls of active or inactive are those of the source. No cut-off for these calls is given here.

How the values were obtained:
[1] = system: Enterococcus faecalis; experiment: Antibacterial activity against vancomycin-resistant Enterococcus faecalis CKU-17 expressing VanB after 48 hrs by broth microdilution method; assay type: functional; conditions: CKU-17, 48 h
[2] = system: Enterococcus faecalis; experiment: Antibacterial activity against Enterococcus faecalis after 48 hrs by broth microdilution method; assay type: functional
[3] = system: HepG2; experiment: Cytotoxicity against human HepG2 cells after 48 hrs by MTT assay; assay type: functional; conditions: HepG2, 48 h, read-out: CD50 (the source's name)
In short: (§1)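 Cells seeded at 5 × 10^3 per well, grown 24 h, then given 2-fold dilutions of sample for 48 h. Medium replaced with serum-free medium, MTT added (5 mg/mL stock) for 2 h at 37 °C, formazan dissolved in DMSO, OD read at 550 nm. CD50 is the concentration giving 50% reduction in net cell increase. Quadruplicate, repeated at least twice.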

[4] = system: Enterococcus faecium; experiment: Antibacterial activity against vancomycin-resistant Enterococcus faecium F935 expressing VanA after 48 hrs by broth microdilution method; assay type: functional; conditions: F935, 48 h
[5] = system: Pseudomonas aeruginosa; experiment: Antibacterial activity against Pseudomonas aeruginosa up to 100 ug/mL after 24 hrs by broth microdilution method; assay type: functional, organism-based
In short: (§2)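 Broth microdilution with 2-fold serial dilutions in LB broth, compounds from DMSO stocks (DMSO below 5% final), inoculum about 5 × 10^5 CFU/mL. Incubated 24 h at 35 °C in ambient air. MIC is the lowest concentration with no visible growth. Experiments repeated three times.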

[6] = system: Staphylococcus aureus; experiment: Antibacterial activity against methicillin-resistant Staphylococcus aureus 8-8S after 48 hrs by broth microdilution method; assay type: functional
[7] = system: Enterococcus faecalis; experiment: Antibacterial activity against Enterococcus faecalis after 24 hrs by broth microdilution method; assay type: functional
In short: (§3)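 2-fold serial dilutions of test agent in LB broth, DMSO under 5% final. Inoculum about 5 × 10^5 CFU/mL, confirmed by LB agar plating. Incubated 24 h at 35 °C in ambient air. MIC is the lowest concentration with no visible growth. Three repeats; oxacillin, vancomycin and chloramphenicol as positive controls.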

[8] = system: OVCAR-3; experiment: Cytotoxicity against human OVCAR-3 cells after 48 hrs by MTT assay; assay type: functional; conditions: OVCAR-3, 48 h, read-out: CD50 (the source's name); in short: as §1
[9] = system: Staphylococcus aureus; experiment: Antibacterial activity against methicillin-resistant Staphylococcus aureus 8-8S after 24 hrs by broth microdilution method; assay type: functional
In short: as §3, with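 “in […]” for “in LB”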

[10] = system: HeLa; experiment: Cytotoxicity against human HeLa cells after 48 hrs by MTT assay; assay type: functional; conditions: read-out: CD50 (the source's name); in short: as §1
[11] = system: Staphylococcus aureus; experiment: Antibacterial activity against methicillin-resistant Staphylococcus aureus 8-8S assessed as reduction of bacterial count at MIC within 2 hrs by time kill assay; assay type: functional, organism-based
In short: (§4)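 Time-kill in Mueller-Hinton broth with multiples of the broth microdilution MIC. Starting inoculum about 5 × 10^5 CFU/mL, incubated at 35 °C. Samples taken at 0, 2, 4, 6 and 24 h, dilution-plated on LB agar, and counted after 24 h. Detection limit 100 CFU/mL; bactericidal means 3 log or greater reduction.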

[12] = system: Staphylococcus aureus; experiment: Antibacterial activity against Staphylococcus aureus after 48 hrs by broth microdilution method; assay type: functional
[13] = system: Enterococcus faecalis; experiment: Antibacterial activity against vancomycin-resistant Enterococcus faecalis CKU-17 expressing VanB assessed as reduction of bacterial count by time kill assay; assay type: functional, organism-based
In short: (§5)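 Time-kill in LB broth with multiples of the broth microdilution MIC (1/2 to 8× MIC). Starting inoculum about 5 × 10^5 CFU/mL, incubated at 35 °C. Samples taken at 0, 2, 4, 6 and 24 h, dilution-plated on LB agar, and counted after 24 h. Detection limit 100 CFU/mL.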

[14] = system: Enterococcus faecalis; experiment: Antibacterial activity against vancomycin-resistant Enterococcus faecalis CKU-17 expressing VanB after 24 hrs by broth microdilution method; assay type: functional; conditions: CKU-17, 24 h; in short: as §3
[15] = system: Enterococcus faecalis; experiment: Ratio of MBC to MIC for Enterococcus faecalis; assay type: functional
[16] = system: Enterococcus faecium; experiment: Ratio of MBC to MIC for vancomycin-resistant Enterococcus faecium F935 expressing VanA; assay type: functional
[17] = system: Escherichia coli; experiment: Antibacterial activity against Escherichia coli up to 100 ug/mL after 24 hrs by broth microdilution method; assay type: functional, organism-based; in short: as §2
[18] = system: Staphylococcus aureus; experiment: Ratio of MBC to MIC for Staphylococcus aureus; assay type: functional
[19] = system: Staphylococcus aureus; experiment: Antibacterial activity against methicillin-resistant Staphylococcus aureus 8-8S assessed as reduction of bacterial count at 0.5 MIC within 2 hrs by time kill assay; assay type: functional; design: scale not given: the % may be the effect or the level left; in short: as §4
[20] = system: Staphylococcus aureus; experiment: Antibacterial activity against Staphylococcus aureus after 24 hrs by broth microdilution method; assay type: functional
In short: as §3, with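 “in […]” for “in LB”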

[21] = system: Enterococcus faecium; experiment: Antibacterial activity against vancomycin-resistant Enterococcus faecium F935 expressing VanA assessed as reduction of bacterial count by time kill assay; assay type: functional, organism-based; in short: as §5
[22] = system: Enterococcus faecium; experiment: Antibacterial activity against vancomycin-resistant Enterococcus faecium F935 expressing VanA after 24 hrs by broth microdilution method; assay type: functional; conditions: F935, 24 h; in short: as §3

SMILES: CC(=O)O[C@@H](CC=C(C)C)C1=CC(=O)c2c(O)ccc(O)c2C1=O [ACETYLALKANNIN]
- MBC [1]: 6.25 µg/mL (≈ 18.9 µM)
- MBC [2]: 3.13 µg/mL (≈ 9.48 µM)
- CC50 [3]: 2 µg/mL (≈ 6.05 µM)
- MBC [4]: 6.25 µg/mL (≈ 18.9 µM)
- Activity [5]: inactive
- MBC [6]: 1.56 µg/mL (≈ 4.72 µM)
- MIC [7]: 3.13 µg/mL (≈ 9.48 µM)
- CC50 [8]: 1.5 µg/mL (≈ 4.54 µM)
- MIC [9]: 1.56 µg/mL (≈ 4.72 µM)
- CC50 [10]: 1.5 µg/mL (≈ 4.54 µM)
- Activity [11]: Active
- MBC [12]: 1.56 µg/mL (≈ 4.72 µM)
- Activity [13]: Dose-dependent effect
- MIC [14]: 6.25 µg/mL (≈ 18.9 µM)
- Ratio [15]: <=2
- Ratio [16]: <=2
- Activity [17]: inactive
- Ratio [18]: <=2
- Activity [19]: >=99.9%
- MIC [20]: 1.56 µg/mL (≈ 4.72 µM)
- Activity [21]: Dose-dependent effect
- MIC [22]: 6.25 µg/mL (≈ 18.9 µM)
